The results in this text go back to ChEMBL document CHEMBL1154156, “Natural tanshinone-like heterocyclic-fused ortho-quinones from regioselective Diels-Alder reaction: synthesis and cytotoxicity evaluation” (Eur J Med Chem, 2009).

A short description of experiment [1]: Cytotoxicity against human GLC82 cells after 48 hrs by MTT assay. Type of experiment: functional, cell-based. An outline of the steps:
(§1)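 Human cells (GLC-82 lung adenocarcinoma; CNE2 nasopharyngeal carcinoma) were seeded at 1×10⁴ per well and incubated overnight. They were then exposed for 48 h to increasing compound concentrations (0–100). MTT (5 mg/mL stock) was added for 4 h at 37 °C, and unconverted MTT was removed before plate-reader absorbance. Runs were in quadruplicate, with viability as % of untreated control. IC50 is the concentration reducing mean viability to 50%.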

The nature of experiment [2]: Cytotoxicity against human CNE2 cells after 48 hrs by MTT assay. The class given is functional, cell-based, CNE-2. An outline of the steps:
as §1

[3] abbreviates: Homo sapiens, GLC82, 48 h, read-out: IC50.
Setting [4] is: Homo sapiens, CNE-2, 48 h, read-out: IC50.

`CC(=O)Nc1c(C)cc(C)c2c1C(=O)C(=O)c1c(-c3ccc(Cl)cc3)coc1-2`: the values for the IC50 in experiment [1] (setting [3]) and in experiment [2] (setting [4]) were 6 µM and 9.2 µM, respectively.

On to `CC(=O)Nc1c(C)cc(C)c2c1C(=O)C(=O)c1c(-c3ccc(Cl)cc3)csc1-2`, for which the concentration for half-maximal inhibition (IC50) came out at 7.5 µM in experiment [1] (setting [3]) and 6.8 µM in experiment [2] (setting [4]).

Turning to `Cc1cc(C)c2c(c1)C(=O)C(=O)c1c(-c3ccc(F)cc3)coc1-2`, the IC50 result in experiment [1] (glc82) and in experiment [2] (cne-2) was “ND(Insoluble)” throughout.

Take `O=C1C(=O)c2c(-c3ccccc3)csc2-c2ccccc21`: the IC50 in experiment [1] (setting [3]) was 20.1 µM.

Turning to `O=C1C(=O)c2c(-c3ccc(Cl)cc3)coc2-c2cccc(N3C(=O)CCC3=O)c21`, the IC50 in experiment [1] (setting [3]) was 1.6 µM; in experiment [2] (setting [4]), 2 µM.

Turning to `CC(=O)Nc1c(C)cc(C)c2c1C(=O)C(=O)c1c(-c3ccccc3)csc1-2`, the figures for the IC50 in experiment [1] (setting [3]) and in experiment [2] (setting [4]) were 5 µM and 4.1 µM, respectively.

As to `Cc1cc(C)c2c(c1)C(=O)C(=O)c1cc(C)oc1-2`, the IC50 entry in experiment [1] (glc82) and in experiment [2] (cne-2) was “ND(Insoluble)” in each case.

Regarding `CC(=O)Nc1c(C)cc(C)c2c1C(=O)C(=O)c1c(-c3ccc(C)cc3)coc1-2`, the IC50 in experiment [1] (setting [3]) was determined as 9.5 µM; in experiment [2] (setting [4]), 5.6 µM.

`CC(=O)Nc1c(C)cc(C)c2c1C(=O)C(=O)c1c(-c3ccc(C)c(C)c3)coc1-2`: the IC50 entry in experiment [1] (glc82) and in experiment [2] (cne-2) was “ND(Insoluble)” throughout.

With `CC(=O)Nc1c(C)cc(C)c2c1C(=O)C(=O)c1c(-c3ccccc3C)csc1-2`, in experiment [2] (setting [4]), the IC50 worked out at 4.2 µM.

Consider `Cc1cc(C)c2c(c1)C(=O)C(=O)c1c(-c3ccccc3)coc1-2`, for which the IC50 in experiment [1] (setting [3]) and in experiment [2] (setting [4]) was over 25 µM each time.

`CC(=O)Nc1c(C)cc(C)c2c1C(=O)C(=O)c1c(-c3ccc(F)cc3)coc1-2`: in experiment [1] (setting [3]), the IC50 was 8.9 µM.

`CC(=O)Nc1c(C)cc(C)c2c1C(=O)C(=O)c1c(-c3ccc(F)cc3)csc1-2`: the IC50 was found to be 3.9 µM in experiment [1] (setting [3]) and 4.6 µM in experiment [2] (setting [4]).

On to `CC(=O)Nc1c(C)cc(C)c2c1C(=O)C(=O)c1c(-c3ccccc3)coc1-2`, for which the IC50 in experiment [1] (setting [3]) worked out at 7.2 µM; in experiment [2] (setting [4]) it was 4.8 µM.

In the case of `Cc1cc(C)c2c(c1)C(=O)C(=O)c1c(-c3ccc(C)c(C)c3)coc1-2`, the IC50 result in experiment [1] (glc82) and in experiment [2] (cne-2) was “ND(Insoluble)” in each case.

For the molecule `Cc1ccc(-c2coc3c2C(=O)C(=O)c2cc(C)cc(C)c2-3)cc1`, the IC50 in experiment [1] (setting [3]) is 12 µM; in experiment [2] (setting [4]), 23.3 µM.

Turning to `Cc1cc(C)c2c(c1)C(=O)C(=O)c1c(-c3ccc(Cl)cc3)coc1-2`, the IC50 result in experiment [1] (glc82) and in experiment [2] (cne-2) was “ND(Insoluble)” throughout.

Regarding `CC[C@@]1(O)C(=O)OCc2c1cc1n(c2=O)Cc2cc3cc(O)ccc3nc2-1` [HYDROXYCAMPTOTHECIN], the half-maximal inhibitory concentration (IC50) in experiment [1] (setting [3]) worked out at 1.09 µM; in experiment [2] (setting [4]), 0.37 µM.
